System: MS2 coat protein
Test: apparent Kd, MS2 coat protein; higher = weaker binding; RNA-MaP array; FMN 200 µM where present
Summary of the method: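 Binding was read on Illumina sequencing-chip clusters where stalled E. coli RNA polymerase had transcribed each design. A titration of SNAP-549-labelled MS2 coat protein began at 0.7 or 1.5 nM and doubled to 3 µM, once without ligand and once with constant ligand, in 100 mM Tris-HCl pH 7.5, 80 mM KCl, 4 mM MgCl2, BSA, DTT, yeast tRNA and Tween-20. The apparent Kd is the median of filtered per-cluster binding-curve fits, based on green signal normalised to red-channel RNA signal and control-cluster median Fmax.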

[1] = designed as: OFF switch for flavin mononucleotide, no ligand
[2] = ligand present: flavin mononucleotide, designed as: OFF switch for flavin mononucleotide
[3] = designed as: ON switch for flavin mononucleotide, no ligand
[4] = ligand present: flavin mononucleotide, designed as: ON switch for flavin mononucleotide

| Sequence | apparent Kd [1] | apparent Kd [2] | apparent Kd [3] | apparent Kd [4] |
| --- | --- | --- | --- | --- |
| UAUAUAUAGUAAGGAUAUGUAUUAAUGUUAUAAACAGAAGGUACUGACAUGAGGAUCACCCAUGUUUUAGUGUGGGCAUGUAGA | 0.0921 µM | 0.131 µM |  |  |
| UAUAUAUAGUAAGGAUAUGUAUUAGUUUUAUAAACAGAAGGUACUGACAUGAGGAUCACCCAUGUUUUAGUGUGGGCAUGUAGA | 0.09 µM | 0.144 µM |  |  |
| UAUAUAUAGUAAGGAUAUGUAUUUAUUUUAGAAACAGAAGGUACUGACAUGAGGAUCACCCAUGUUUUAGUGUGGGCAUGUAGA | 0.0963 µM | 0.152 µM |  |  |
| UAUAUAUAGUAAGGAUAUGUAUUUAUUUUAUUAACAGAAGGUACUGACAUGAGGAUCACCCAUGUUUUAGUGUGGGCAUGUAGA | 0.103 µM | 0.146 µM |  |  |
| UAUAUGUCAGGAUAUCGAUUGGAAUGGAAUUUAGUUUUGGUCGAGAAGGGACAUGAGGAUCACCCAUGUUUUUC | 0.0387 µM | 0.215 µM |  |  |
| UAUAUUUAUGUAGGAUAUGGUAUACAAAGUAUACCAGAAGGACAUGAGGAUCACCCAUGUAUGAAAUUCCAUAAUUGCCGUGUA | 0.0161 µM | 0.0164 µM |  |  |
| UAUCCACAUGAGGAUCACCCAUGUGAGGAUAUGUCCAUAUUCGGCAAAUCGGAUAUGGACAGAAGGCACACCGG | 0.0369 µM | 0.103 µM |  |  |
| UAUGGUUAAGUCAGGAUAUGCUCGUAGAGGUCUAUGCAGAAGGGACAUGAGGAUCACCCAUGUAAGGUCGUGUU | 0.0399 µM | 0.0663 µM |  |  |
| UAUGUACGAGGAUAUACAUAGAUACAGAUACAUGUAGACGUACAUGAGGAUCACCCAUGUAGAAGGCGUAUAUA | 0.101 µM | 0.122 µM |  |  |
| UAUGUAUUCGUAGGAUAUCCGUUGAGACCGUGUGGAGAAGGACGAACAUGAGGAUCACCCAUGUGUCAUGGUGUAGACAAUUUU | 0.0655 µM | 0.22 µM |  |  |
| UAUGUGUCAGGAUAUUAGUAGUAAAUGAAUAAAAUUAUUACUGAGAAGGGACAUGAGGAUCACCCAUGUGCCUU | 0.0159 µM | 0.0203 µM |  |  |
| UAUUAACACGAAGGAUAUGCUUACAUGAGGAUCACCCAUGUAUGUAUAUUGAUCCAGAGUUUUGAGCAGAAGGUCGUGAGUAAA | 0.0323 µM | 0.153 µM |  |  |
| UAUUAAUACGAAGGAUAUGGUUACAUGAGGAUCACCCAUGUAUGUAUUUUGAUCUAAUUAUUUAACCAGAAGGUCGAAUAUAAA | 0.0355 µM | 0.0785 µM |  |  |
| UAUUAGAUCCGAGGAUAUCCUUUUUUCUUACAUGAGGAUCACCCAUGUAAAGGGAUUGAGUUGUAGGAGAAGGCGGAUUUAGUU |  |  | 0.0334 µM | 0.0151 µM |
| UAUUAUAUAGAGAAGGACAUGAGGAUCACCCAUGUCGCCGGGCCCGGGAAACCGGGCCCGGCCAUGUAGGAUAUCUAUAUGGUA | 0.00496 µM | 0.00586 µM |  |  |
| UAUUAUGUUCGAGGAUAUCCGCGAUGCCGACCAGGAGAAGGCGAACAUGAGGAUCACCCAUGUUAUAGAUGACCGGUUACCAAA | 0.0238 µM | 0.0412 µM |  |  |
| UAUUCUUACGAAGGAUAUGGUUACAUGAGGAUCACCCAUGUAUGUAUAUUGAUCUAGUUUUUUAACCAGAAGGUCGUGAGUAUA | 0.0404 µM | 0.0542 µM |  |  |
| UAUUGAUAAUAUUUUAACAUGAGGAUCACCCAUGUCGCUCGACAGGAUAUAUUUUAUUUGUUUAAGUAGAAGGGUCGCAGAUUU |  |  | 0.117 µM | 0.103 µM |
| UAUUUUAACUAAGGAUAUCUAUAUUAUUUUGAAACAUGAGGAUCACCCAUGUUCAUGGGAUUAUAGGAGAAGGUAGAUGAAUAA |  |  | 0.0146 µM | 0.00954 µM |
| UCAAAGAGAUCGAAUGGGAGGCGUAAGGAUAUGCACAUGAGGAUCACCCAUGUCUACGAAAGUAGGCAGAAGGUACGCGGGAUU |  |  | 0.315 µM | 0.0342 µM |
| UCACGGGAUUGAGGAUAUAUAUGAAUUUUUUUUAUAGAAGGCAAAAUGUUAGAUUAUUCACUAUACAUGAGGAUCACCCAUGUU | 0.0269 µM | 0.0242 µM |  |  |
| UCAGAAGUCACAGGAUAUCCGGCGUAGCACACAGGAGAAGGGUGAUCACGAGCACAUGAGGAUCACCCAUGUGACAUUUGUGGG |  |  | 0.0536 µM | 0.0275 µM |
| UCAGGAGUCACAGGAUAUCCGGCAUAGCAUACAGGAGAAGGGUGAUCACGAGCACAUGAGGAUCACCCAUGUGACAUUUGUGGA |  |  | 0.0963 µM | 0.0833 µM |
| UCAGGCUUCGAGAAGGACAUGAGGAUCACCCAUGUUAAUAUGUAGCAGCCGUGAGGCUGCAUCAUGUAGGAUAUCGGAGUCUGC | 0.00702 µM | 0.0187 µM |  |  |
| UCAUACGGUGAGGAUAUCUCCGUUAAAGUAUGUAGAGAAGGCGCUACAUGAGGAUCACCCAUGUUUGUGGGCAG | 0.392 µM | 0.278 µM |  |  |
| UCAUGAAGGGCAGGAUAUGGACAUGAGGAUCACCCAUGUACAUGGGAUUAUAUACUAAAUUAAUACUAGAAGGGUUACAUAAAU | 0.0479 µM | 0.0231 µM |  |  |
| UCAUGAUAUGUAGGAUAUCACUUUAAUUGAUUAAUAUAUGAAUAUAGAAUUUGAGAAGGACAUUUACAUGAGGAUCACCCAUGU | 0.0129 µM | 0.00967 µM |  |  |
| UCAUUUCAGUAAGGAUAUUUAUUCAUGACGAUACAUGAGGAUCACCCAUGUAAAGAAGGUACUAAUACAAAUAAUGCAUUGUUC | 0.0119 µM | 0.0101 µM |  |  |

| Sequence | apparent Kd [1] | apparent Kd [2] | apparent Kd [3] | apparent Kd [4] |
| --- | --- | --- | --- | --- |
| UCAUUUUCCACAGGAUAUAUUCAUAUACAGUUGUUUGGCUCUUACAUGUUAGUAGAAGGGUGCAACAUGAGGAUCACCCAUGUA |  |  | 0.362 µM | 0.186 µM |
| UCCCAACAUGAGGAUCACCCAUGUAAGGAUAUCUUACUCAUGGACGUCCAUGAGGACCGGAGAAGGUACGUGUA | 0.0194 µM | 0.0198 µM |  |  |
| UCCCAGUAAGGAUAUCAGGCAAGUCUCCGGGAGCUUAGUCGUGAGAAGGUACAUGAGGAUCACCCAUGUGAUUG | 0.058 µM | 0.211 µM |  |  |
| UCCCUAAGGCGGGCCGACCAUACAUGAGGAUCACCCAUGUCGAGAAGGUGCUCACGGGUGGGUGGCAAGGAUAUCGGGUCGGAU |  |  | 0.0788 µM | 0.0405 µM |
| UCCUCCGCAGGAUAUACAUGGGCGCCCGUCUUCAACCAUUAACAUGAGGAUCACCCAUGUAGAAGGGCGUCUCU | 0.0161 µM | 0.0155 µM |  |  |
| UCCUGACAUGAGGAUCACCCAUGUAAUUCCUGCCGAGGAUAUGGGCAACAAAGCGGUUGGCCAGAAGGCGGACAGC |  |  | 0.252 µM | 0.15 µM |
| UCCUGGCGAGGAUAUACAAUGUUUUUCGCGUGUUGUUGGGAACAUGAGGAUCACCCAUGUAGAAGGUGCUACUG | 0.409 µM | 0.286 µM |  |  |
| UCCUGGCGAGGAUAUACAAUGUUUUUCGCGUUUUGUUUCGAACAUGAGGAUCACCCAUGUAGAAGGUGCUACUG | 0.0383 µM | 0.041 µM |  |  |
| UCCUUGUCCUGAGGAUAUCCGCGGUUCCCAAAAGGAGAAGGCAGGACAUGAGGAUCACCCAUGUACCCAGAAAACGUACAGAGU | 0.0447 µM | 0.162 µM |  |  |
| UCCUUGUUCUGAGGAUAUCCGCGGUUCCCAAAAGGAGAAGGCAGGACAUGAGGAUCACCCAUGUACCCAGAAAACGUGCAGAGU | 0.00985 µM | 0.0374 µM |  |  |
| UCGAACGGAAAUAAAGUAAAUAGACAUGAGGAUCACCCAUGUAAGGAUAUGCCUACUAAAAGUAGGCAGAAGGUACGCGUUCGA | 0.0175 µM | 0.0192 µM |  |  |
| UCGAAGUCCGCCGGACGGCGAGCGAGAAGGCACAAUGAAACGACUCUACAUGAGGAUCACCCAUGUGAGGAUAUCGCGACCUAG | 0.00827 µM | 0.0577 µM |  |  |
| UCGAGUCAUGAGAAGGACUGAUGUUACAUGAGGAUCACCCAUGUCAUGGGUAGGAUAUCAUUGACACGGCCGUACCUCUCUUAC |  |  | 0.355 µM | 0.0782 µM |
| UCGCGGUGAGGAUAUAGGUCAAUGCAGGGUCACCAGAUUGCCUAGAAGGCACAUGAGGAUCACCCAUGUGGUAG | 0.049 µM | 0.157 µM |  |  |
| UCGCUGCGAGGAUAUACGUUUGCGCGCUUUCGUUUGCGCGUACAUGAGGAUCACCCAUGUAGAAGGCGCGCUGC | 0.0155 µM | 0.0155 µM |  |  |
| UCGGCGCGAGGAUAUACGGUUGCUUUUUAGGGUCGUGGCGUACAUGAGGAUCACCCAUGUAGAAGGCGCGCCGC | 0.0161 µM | 0.0302 µM |  |  |
| UCGGCGCGAGGAUAUGCGGCUGCUGCUUCGGGCCGUGGCGUACAUGAGGAUCACCCAUGUAGAAGGCGCGCCGC | 0.0131 µM | 0.0141 µM |  |  |
| UCGGCGCGAGGAUAUGCGGUUUGUGCUUUGGGCCCUCGCGUACAUGAGGAUCACCCAUGUAGAAGGCGCGCCGC | 0.192 µM | 0.212 µM |  |  |
| UCGGGUUAUACAGGAUAUGUUUAGGUUUAUUCAUGCAGUUAUUAAUUUAUGACAGAAGGGUAUACAUGAGGAUCACCCAUGUCA | 0.542 µM | 0.387 µM |  |  |
| UCGGUGACAGGAUAUACAUGAGGAUCACCCAUGUUAAGAAGAGAAAGGGCAGGAAGAGGUAGAAGGGUCGCUGU | 0.0517 µM | 0.069 µM |  |  |
| UCGUACAUUCGAGGAUAUCGGUGAUAUAUAUUACGAGAAGGCGAUUGUUUGUUUUACGCCUUAGACAUGAGGAUCACCCAUGUA |  |  | 0.0777 µM | 0.0552 µM |
| UCGUCCACGGAGAAGGGCACAUGAGGAUCACCCAUGUGGGCUUGGUGGUGGUGGUGUUAAAAUGUGUAGGAUAUCCAGGGCCGU | 0.0195 µM | 0.0206 µM |  |  |
| UCGUCCUCGUGCUAGGAUAUCCAUCGUAAAACAUGAGGAUCACCCAUGUAGAAAUGCGCCUACGAGGAGAAGGAGCGAUGUGGAU |  |  | 0.0206 µM | 0.0152 µM |
| UCGUGUUAUACAGGAUAUGUUUAGGUAUAAUCAUUCAGUUAUUAAUUAAUGACAGAAGGGUAAACAUGAGGAUCACCCAUGUCA | 0.179 µM | 0.121 µM |  |  |
| UCGUUUAUACAAGGAUAUCAAUUAUAGCUAAAUUUAACAUGAGGAUCACCCAUGUAACUAUGGAGUGAGAAGGUGUAAUGACUU |  |  | 0.401 µM | 0.251 µM |
| UCUAAUUAGUGAGGAUAUACAUAAUUUAUAACUGUAGAAGGCACAAACCUCAAGACAUGAGGAUCACCCAUGUGGUAUUUAGAU | 0.15 µM | 0.354 µM |  |  |
| UCUAGACAUGAGGAUCACCCAUGUGAGGAUAUGAUGCGAUCGUCGAAAGACGAUAGCAUCAGAAGGCACAAAUG | 0.0665 µM | 0.2 µM |  |  |

Reference: the EternaBench riboswitch data
